In assay [1] the target is T1, DNA topoisomerase 1 (Homo sapiens) (UniProt P11387).
T1 sequence (whole entry): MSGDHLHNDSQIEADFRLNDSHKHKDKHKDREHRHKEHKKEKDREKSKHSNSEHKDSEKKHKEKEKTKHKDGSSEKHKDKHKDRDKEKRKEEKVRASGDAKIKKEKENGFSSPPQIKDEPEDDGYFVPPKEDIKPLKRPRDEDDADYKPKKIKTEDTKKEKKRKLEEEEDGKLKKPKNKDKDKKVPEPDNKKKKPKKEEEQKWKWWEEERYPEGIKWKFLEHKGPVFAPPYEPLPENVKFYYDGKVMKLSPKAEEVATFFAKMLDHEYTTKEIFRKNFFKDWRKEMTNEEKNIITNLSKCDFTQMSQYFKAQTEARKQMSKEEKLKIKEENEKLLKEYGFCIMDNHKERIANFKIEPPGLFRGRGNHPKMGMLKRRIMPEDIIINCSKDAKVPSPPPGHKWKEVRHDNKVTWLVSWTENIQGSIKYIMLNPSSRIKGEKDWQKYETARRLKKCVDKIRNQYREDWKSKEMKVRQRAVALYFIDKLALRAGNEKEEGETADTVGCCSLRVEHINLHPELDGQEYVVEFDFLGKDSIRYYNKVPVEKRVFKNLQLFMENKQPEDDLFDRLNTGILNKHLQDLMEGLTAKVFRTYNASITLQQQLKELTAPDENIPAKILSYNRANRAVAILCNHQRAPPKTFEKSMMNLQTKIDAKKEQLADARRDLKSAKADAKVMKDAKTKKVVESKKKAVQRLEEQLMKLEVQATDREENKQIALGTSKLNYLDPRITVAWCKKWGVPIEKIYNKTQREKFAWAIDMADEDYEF
The assay can be described thus: Inhibition of recombinant human Topo1-mediated relation of supercoiled pBR322 DNA at 50 uM after 30 mins by agarose gel electrophoresis. A digest of the protocol: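 pBR322 at 100 ng with 1.0 unit recombinant human topo I. Incubated 30 min at 37 °C in 35 mM Tris-HCl pH 8.0, 5 mM MgCl2, 72 mM KCl, 0.01% BSA, 2 mM spermidine and 5 mM DTT. Run on 1% agarose in TAE at 100 V for 25 min. EB-stained gel viewed under UV.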

Another assay deals with K562. Briefly: Antiproliferative activity against human K562 cells after 48 hrs by MTT assay. The format is functional, cell-based. The settings on record: K562, 48 h. A digest of the protocol:
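K562 suspension cells in RPMI-1640 with 10% FBS, 37 °C, 5% CO2. Seeded at 1.5×10^4 cells/well, exposed 48 h to final 50, 25, 10, 1 and 0.1 μM. MTT (5 mg/mL) added for 4 h at 37 °C. IC50 from the dose series.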
Background: Tetrazolium assays rely on reduction of a dye to a coloured formazan, in cell work by metabolically active cells.

pIC50: −log10 of the molar value. Active and inactive are the calls of the source. No cut-off for these calls is given here.

Turning to `COCCNC(=O)c1ccc(NCc2cccnc2)c2c(=O)c3cccc(C)c3[nH]c12`, in assay [1], the inhibition entry was “inactive”. For the same compound, the pIC50 (as a rule, the negative decadic logarithm of the IC50, by convention in mol/L) in the assay with K562 is less than 4.30. As for `COCCNC(=O)c1ccc(NCc2ccccn2)c2c(=O)c3cccc(C)c3[nH]c12`, the inhibition entry in assay [1] was “inactive”. The compound further showed a negative-log IC50 (pIC50) in the assay with K562 of less than 4.30. For `CN(C)CCNC(=O)c1ccc(NCc2ccncc2)c2c(=O)c3ccccc3[nH]c12`, in that order: “Active” and 5.20. With `COc1cccc2c(=O)c3c(NCc4ccncc4)ccc(C(=O)NCCN(C)C)c3[nH]c12`, in assay [1], the inhibition result was “Active”. The compound further showed a pIC50 with K562 of 5.87. For `COc1cccc2c(=O)c3c(NCc4cccnc4)ccc(C(=O)NCCN(C)C)c3[nH]c12`, in that order: “Active” and 6.03. For `COCCNC(=O)c1ccc(NCc2ccccn2)c2c(=O)c3cccc(OC)c3[nH]c12`, in that order: “inactive” and less than 4.30. For `COc1cccc2c(=O)c3c(NCc4cccnc4)ccc(C(=O)NCCCN(C)C)c3[nH]c12`, in that order: “Active” and 4.95.

As for `COCCNC(=O)c1ccc(N(Cc2ccccn2)Cc2ccccn2)c2c(=O)c3cccc(C)c3[nH]c12`, the inhibition result in assay [1] was “inactive”. The pIC50 with K562 was 4.95. For `COc1cccc2c(=O)c3c(N(Cc4ccccn4)Cc4ccccn4)ccc(C(=O)NCCN(C)C)c3[nH]c12`, in that order: “inactive” and 4.86. For `COc1cccc2c(=O)c3c(N(Cc4ccccn4)Cc4ccccn4)ccc(C(=O)NCCCN(C)C)c3[nH]c12`, in that order: “inactive” and 4.87. For `COc1cccc2c(=O)c3c(NCc4ccncc4)ccc(C(=O)NCCCCN(C)C)c3[nH]c12`, in that order: “Active” and 5.22. Turning to `Cc1cccc2c(=O)c3c(NCc4ccccn4)ccc(C(=O)NCCCN(C)C)c3[nH]c12`, in assay [1], the inhibition result is “Active”. In addition, the negative-log IC50 (pIC50) in the assay on K562 is 5.19. On to `Cc1cccc2c(=O)c3c(NCc4ccncc4)ccc(C(=O)NCCCN(C)C)c3[nH]c12`, for which the inhibition entry in assay [1] is “Active”. In the assay on K562, this compound showed a negative logarithm of the IC50 (pIC50) of 5.08. For `Cc1cccc2c(=O)c3c(NCc4cccnc4)ccc(C(=O)NCCN(C)C)c3[nH]c12`, in that order: “Active” and 5.96. For `Cc1cccc2c(=O)c3c(NCc4cccnc4)ccc(C(=O)NCCCN(C)C)c3[nH]c12`, in that order: “Active” and 4.93. For `COc1cccc2c(=O)c3c(NCCc4ccncc4)ccc(C(=O)NCCN(C)C)c3[nH]c12`, in that order: “Active” and 5.51. With `CN(C)CCNC(=O)c1ccc(NCc2ccncc2)c2c(=O)c3cccc(C(F)(F)F)c3[nH]c12`, the inhibition entry in assay [1] is “Active”. The same compound had a pIC50 with K562 of 6.05. For `Cc1cccc2c(=O)c3c(NCc4ccccn4)ccc(C(=O)NCCN(C)C)c3[nH]c12`, in that order: “Active” and 5.77. `CN(C)CCNC(=O)c1ccc(NCc2ccncc2)c2c(=O)c3cc(Cl)cc(Cl)c3[nH]c12`: the inhibition entry in assay [1] is “Active”. For the same compound, the pIC50 in the assay with K562 is 6.01. `COCCNC(=O)c1ccc(NCc2ccncc2)c2c(=O)c3cccc(C)c3[nH]c12`: the inhibition result in assay [1] was “inactive”. In addition, the pIC50 in the assay with K562 is less than 4.30. In the case of `COCCNC(=O)c1ccc(NCc2ccncc2)c2c(=O)c3cccc(OC)c3[nH]c12`, the inhibition result in assay [1] is “inactive”. Also, the negative logarithm of the IC50 (pIC50) with K562 was less than 4.30. For `COc1cccc2c(=O)c3c(NCc4ccccn4)ccc(C(=O)NCCCN(C)C)c3[nH]c12`, in that order: “Active” and 5.21. For `COc1cccc2c(=O)c3c(NCc4ccccn4)ccc(C(=O)NCCN(C)C)c3[nH]c12`, in that order: “Active” and 5.64. For `COc1cccc2c(=O)c3c(NCc4ccncc4)ccc(C(=O)NCCCN(C)C)c3[nH]c12`, in that order: “Active” and 4.92. In the assay with K562, `COc1cccc2c1C(=O)c1c(O)c3c(c(O)c1C2=O)C[C@@](O)(C(=O)CO)C[C@@H]3O[C@H]1C[C@H](N)[C@H](O)[C@H](C)O1` [DOXORUBICIN] showed a pIC50 of 6.26. For the compound `COCCNC(=O)c1ccc(NCc2cccnc2)c2c(=O)c3cccc(OC)c3[nH]c12`, the inhibition result in assay [1] was “inactive”. This compound also gave a pIC50 with K562 of less than 4.30.

(Values after ChEMBL document CHEMBL3407337, “Molecular design, synthesis and biological research of novel pyridyl acridones as potent DNA-binding and apoptosis-inducing agents” (Eur J Med Chem, 2015).)
